Laboratory results: paper PMC12977181 (Journal of natural products, 2025)
“Also recorded” adds a separate entry of the source. Like-named read-outs stand apart in the source and are kept apart here.

How the values were obtained:
HEK293 cells [1] = assay: Cytotoxicity in HEK293 cells, resazurin reduction assay; assay type: cell-based; settings: 24 h; for cell death at 30 μM: resazurin (Figure 7A); for LD50: 0.03-30 μM, logarithmic nonlinear regression curve (Figure 7B)
p-eIF2α = assay: Immunocytochemistry of p-eIF2α in primary mouse DRGs; assay type: cell-based; settings: approximately 16 h, vs vehicle (0.01% DMSO)
Method in brief: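 Primary mouse DRG neurons were cultured overnight in Neurobasal A, then exposed for ~16 h to test compounds (30–1000 nM) or 0.01% DMSO. Cells were formalin-fixed, blocked in 10% goat serum with 0.1% Triton X-100, and immunostained for p-eIF2α (Alexa 555) and peripherin (Alexa 488) with DAPI. p-eIF2α was quantified as mean gray intensity in peripherin-positive neurons. One-way ANOVA with Tukey's test; mean ± SEM.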

[2] = system: mice with neuropathic pain; settings: through σ2R/TMEM97; cited from earlier work
HEK293 cells [3] = settings: cited from earlier work
breast cancer cell lines = settings: cited from earlier work
[4] = system: primary mouse DRG neurons; assay: Functional calcium imaging in primary mouse DRG neurons; assay type: cell-based; settings: 10 μM Ver E
Method in brief: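 DRGs from an 18-week-old male Nestin-Cre × Cre-dependent GCaMP6f mouse were digested with papain (15 IU/mL) plus collagenase (2.25 mg/mL) at 37 °C for 20 min and plated at 450,000–500,000 cells/mL in Neurobasal A. Imaging ran 24 h later with FITC optics. Maximum fluorescence was taken during direct 10 μM exposure and during SOCE, against 0.1% DMSO vehicle. Unpaired two-tailed t tests; SEM; n = cells.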

[5] = system: hiPSC-derived nociceptors; assay: Multiwell microelectrode array; assay type: cell-based, human

Compound: C[C@@H]1CC[C@@]2(OC1)O[C@H]1[C@@H](O)[C@H]3[C@@H]4CC[C@H]5C[C@@H](O[C@@H]6O[C@H](CO)[C@H](O[C@@H]7O[C@H](CO)[C@@H](O)[C@H](O[C@@H]8OC[C@@H](O)[C@H](O)[C@H]8O)[C@H]7O[C@@H]7O[C@H](CO)[C@H](O)[C@H](O[C@@H]8O[C@H](CO)[C@@H](O)[C@H](O)[C@H]8O)[C@H]7O)[C@H](O)[C@H]6O)[C@H](O)C[C@]5(C)[C@H]4CC[C@]3(C)[C@H]1[C@@H]2C [digitonin, reference compound]
- cell death at 30 μM (HEK293 cells [1]): 100%
- LD50 (HEK293 cells [1]; resazurin): 9.68 µM

Compound: OCCCN1CCC2CC1c1cc(-c3ccc(C(F)(F)F)cc3)ccc12 (stereo not shown) [FEM-1689, reference compound]
- p-eIF2α expression (mean gray intensity), in words (p-eIF2α; FEM-1689 30 nM): marked reduction
- analgesic effect, in words [2]: drives analgesic responses

Compound: veraguamide C
- cytotoxicity, in words (HEK293 cells [3]): nontoxic
- cytotoxicity, in words (breast cancer cell lines): mild cytotoxicity

Compound: C#CCCC[C@H]1OC(=O)[C@H](C(C)C)N(C)C(=O)[C@@H]2CCCN2C(=O)[C@H]([C@@H](C)CC)OC(=O)[C@H]([C@@H](C)CC)N(C)C(=O)[C@H]([C@@H](C)CC)NC(=O)[C@H]1C [Ver E, veraguamide E]
- Maximum fluorescence during the SOCE response (mean) ([4]; 0.1% DMSO, max ΔF/F0, after reintroduction of extracellular Ca2+, vehicle mean = 2.126, no significant difference): 1.929
- DRG excitability during coapplication with thapsigargin, in words ([4]; compared to thapsigargin alone, P < 0.01): significantly increased DRG excitability
- SOCE response, in words ([4]; upon reintroduction of extracellular Ca2+): no significant change
- neuronal activity at 24 h, in words ([5]; 30 μM, 37 °C, 24-h time point): returning to baseline
- effect on activity at 42 °C (heat ramp 37 to 42 °C), in words ([5]; 42 °C, Ver E vs vehicle (DMSO)): no significant effect; also recorded: nonsignificant decrease
- p-eIF2α levels (mean gray intensity), in words (p-eIF2α; Ver E 100 nM): No observable differences
- p-eIF2α levels (mean gray intensity), in words (p-eIF2α; Ver E 1000 nM): No observable differences
- cytotoxicity, in words (HEK293 cells [1]; 0.03 μM to 30 μM, resazurin): no evidence of cytotoxicity
- cell death at 30 μM (HEK293 cells [1]): no cytotoxicity
- LD50 (HEK293 cells [1]; resazurin): no detectable LD50
